This is an account of results in ChEMBL document CHEMBL1772991, “Synthesis and structure-activity relationship of tricyclic carboxylic acids as novel anti-histamines” (Bioorg Med Chem, 2011).

The IC50 is the point on the concentration scale where inhibition reaches its midpoint. In general, Papp A→B refers to the apparent permeability from the apical to the basolateral side of a cell layer. Read a low Papp A→B as slow passage. In general, inhibition in vivo refers to the change of the read-out against control, counted positive when it falls. What is called bioavailability is the share of a dose that reaches the circulation, judged against a reference dose that is usually intravenous. A high value points to good availability.

Data set [1] concerns the target Histamine H1 receptor (Homo sapiens, UniProt P35367). Briefly: Displacement of [3H]pyrilamine from human histamine H1 receptor expressed in CHO-K1 cells after 60 mins by scintillation counting. Type of data set: cell-based. Background: Loss of bound radioactivity is the signal in a displacement assay; it reports binding, not function.
Data set [2] can be described thus: Permeability from apical to basolateral side of human Caco2 cells after 120 mins. The settings on record: Caco-2. On the technique in general: Caco-2 monolayers are a common model of the intestinal barrier.
Data set [3] deals with Mus musculus. Briefly: In vivo antihistaminic activity at histamine H1 receptor in ddY mouse assessed as inhibition of histamine-induced skin vascular permeability at 3 mg/kg, po administered 1 hr before histamine challenge by Evan's blue staining. It counts as functional. The method in brief: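 Female ddY mice, 8 weeks old, dosed orally at 3 mg/kg as a suspension in 0.5% methylcellulose, 1 h before intradermal histamine ([…]) into back skin, following i.v. Evans blue. Mice sacrificed 30 min after histamine; dyed area measured. % inhibition, mean ± SE of six mice.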

Data set [4] in a line: Oral bioavailability in fasted rat at 10 mg/kg after 24 hrs. It counts as ADME, organism-based. The settings on record: in vivo. Put shortly: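 Fasted male rats (n = 3 per route). Dosing: 1 mg/kg i.v. in 5% glucose/0.1 N HCl (9:1), or 10 mg/kg p.o. as a 0.5% methylcellulose suspension. Jugular blood sampled up to 24 h (po: 15, 30 min, 1, 2, 4, 6, 24 h) and plasma stored at -70 °C. AUCs taken from plasma concentration–time courses. BA = (AUCpo/Dpo)/(AUCiv/Div) × 100.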

Data set [5] is filed under the species Mus musculus. Briefly: Ex vivo receptor occupancy of histamine H1 receptor in mouse brain at ED70 after 30 mins by scintillation counting. Type of data set: functional.
Data set [6] deals with Mus musculus. Briefly: Antiinflammatory activity in ovalbumin-sensitized BALB/c mouse biphasic allergic model assessed as immediate type reaction at 10 mg/kg, po administered 1 hr before ovalbumin challenge measured 1 hr after elicitation by ear swelling assay. Type of data set: functional. The method in brief: (§1)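 Female Balb/c mice, 8 weeks old, sensitized i.p. with OVA plus alum. Two weeks later, compound given orally as a 0.5% methylcellulose suspension at 10 mg/kg, 1 h before intradermal OVA into the ear.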

The test system of data set [7] is Mus musculus. The data set can be described thus: Antiinflammatory activity in ovalbumin-sensitized BALB/c mouse biphasic allergic model assessed as late type reaction at 10 mg/kg, po administered 1 hr before ovalbumin challenge measured 24 hrs after elicitation by ear swelling assay. It counts as functional. The method in brief: as §1
The species entered for data set [8] is Mus musculus. The data set can be described thus: animal or person. It counts as functional. The settings on record: ddY, po.
Data set [9] has as its target T1, Adrenergic receptor alpha-1 (Homo sapiens, UniProt P35348+P25100+P35368).
T1 sequence (P35348 whole entry): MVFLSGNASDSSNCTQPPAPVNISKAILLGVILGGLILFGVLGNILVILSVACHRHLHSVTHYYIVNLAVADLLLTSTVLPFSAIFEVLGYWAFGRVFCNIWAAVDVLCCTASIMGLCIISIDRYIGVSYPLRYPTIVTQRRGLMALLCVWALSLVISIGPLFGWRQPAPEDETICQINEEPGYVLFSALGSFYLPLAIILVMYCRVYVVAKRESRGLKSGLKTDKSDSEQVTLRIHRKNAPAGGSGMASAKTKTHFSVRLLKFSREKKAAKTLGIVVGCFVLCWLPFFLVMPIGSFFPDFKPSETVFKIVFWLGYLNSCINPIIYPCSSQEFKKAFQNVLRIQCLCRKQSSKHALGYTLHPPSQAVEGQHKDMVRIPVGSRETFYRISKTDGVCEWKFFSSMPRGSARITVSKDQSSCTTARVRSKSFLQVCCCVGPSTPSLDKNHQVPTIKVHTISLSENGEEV
T1 sequence (P25100 whole entry): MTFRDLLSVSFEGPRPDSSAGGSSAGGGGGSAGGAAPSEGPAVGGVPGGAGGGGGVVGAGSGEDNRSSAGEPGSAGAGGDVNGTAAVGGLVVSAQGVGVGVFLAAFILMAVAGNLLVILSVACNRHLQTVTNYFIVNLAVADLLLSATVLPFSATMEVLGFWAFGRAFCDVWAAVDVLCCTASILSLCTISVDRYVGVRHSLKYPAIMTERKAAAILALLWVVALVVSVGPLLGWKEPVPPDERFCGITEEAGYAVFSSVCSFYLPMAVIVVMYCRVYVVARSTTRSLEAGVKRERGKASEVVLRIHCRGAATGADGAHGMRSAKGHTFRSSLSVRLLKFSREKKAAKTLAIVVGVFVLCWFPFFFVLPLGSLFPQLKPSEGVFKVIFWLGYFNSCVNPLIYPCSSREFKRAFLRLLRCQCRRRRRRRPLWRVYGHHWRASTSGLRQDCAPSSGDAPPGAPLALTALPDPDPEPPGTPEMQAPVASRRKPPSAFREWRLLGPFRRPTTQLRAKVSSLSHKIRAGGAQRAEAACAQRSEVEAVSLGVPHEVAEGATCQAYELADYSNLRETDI
T1 sequence (P35368 whole entry): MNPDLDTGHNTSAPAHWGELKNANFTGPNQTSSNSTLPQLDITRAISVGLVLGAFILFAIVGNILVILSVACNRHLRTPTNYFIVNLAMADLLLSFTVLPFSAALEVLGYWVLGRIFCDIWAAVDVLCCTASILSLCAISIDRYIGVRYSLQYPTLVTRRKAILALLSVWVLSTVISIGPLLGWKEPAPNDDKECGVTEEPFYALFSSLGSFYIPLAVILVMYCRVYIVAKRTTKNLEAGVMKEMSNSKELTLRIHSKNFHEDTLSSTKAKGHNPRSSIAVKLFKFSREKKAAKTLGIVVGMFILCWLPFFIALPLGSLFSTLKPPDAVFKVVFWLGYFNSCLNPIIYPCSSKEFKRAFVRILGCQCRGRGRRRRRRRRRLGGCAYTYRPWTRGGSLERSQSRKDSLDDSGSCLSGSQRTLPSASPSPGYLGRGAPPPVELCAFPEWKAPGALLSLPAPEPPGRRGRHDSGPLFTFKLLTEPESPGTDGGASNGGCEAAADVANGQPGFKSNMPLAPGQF
The data set can be described thus: Displacement of [3H]prazosin from human adrenergic alpha1 expressed in CHO-K1 cells after 30 mins by scintillation counting. It counts as cell-based. Put shortly:
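Membranes from stable recombinant CHO-K1 cells expressing human α1 adrenoceptor were incubated with graded compound concentrations and 0.3 nM [3H]-prazosin in 50 mM Tris-HCl pH 7.6 for 30 min at room temperature. Nonspecific binding was defined with 1 µM prazosin. Samples were filtered on GF/B, washed and scintillation counted; specific binding is total minus nonspecific. Single experiment.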

The species entered for data set [10] is Homo sapiens. The data set can be described thus: Ratio of IC50 for human adrenergic alpha1 to IC50 for human histamine H1 receptor.

Histamine H1 receptor, sequence (P35367 whole entry): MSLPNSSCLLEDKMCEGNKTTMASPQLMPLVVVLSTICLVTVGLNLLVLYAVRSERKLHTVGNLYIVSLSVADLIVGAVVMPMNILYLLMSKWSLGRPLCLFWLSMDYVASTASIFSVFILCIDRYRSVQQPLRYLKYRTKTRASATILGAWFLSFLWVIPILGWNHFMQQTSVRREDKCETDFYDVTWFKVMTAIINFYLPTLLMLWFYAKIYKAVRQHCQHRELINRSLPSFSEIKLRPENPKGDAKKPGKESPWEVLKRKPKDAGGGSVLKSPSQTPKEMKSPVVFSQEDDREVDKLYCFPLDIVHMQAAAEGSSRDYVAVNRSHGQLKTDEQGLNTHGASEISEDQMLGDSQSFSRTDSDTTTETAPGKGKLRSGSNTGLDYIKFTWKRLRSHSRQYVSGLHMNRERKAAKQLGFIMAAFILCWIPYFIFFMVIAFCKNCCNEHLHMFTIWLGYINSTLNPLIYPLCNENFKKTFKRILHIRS

On to `Cn1c(N2CCCN(CCCN3c4ccccc4CCc4ccc(CC(=O)O)cc43)CC2)cc(=O)n(C)c1=O`, for which, in [1], the IC50 was 54 nM. In data set [2], this compound showed a Papp A→B at 2 h of 2.6 ×10⁻⁶ cm/s.
For `Cn1c(N2CCCN(CCCN3c4ccccc4COc4ccc(CC(=O)O)cc43)CC2)cc(=O)n(C)c1=O` the same measures were 128 nM and 1.6 ×10⁻⁶ cm/s.
In [1], `Cn1c(N2CCCN(CCCN3c4cc(C(=O)O)ccc4COc4ccccc43)CC2)cc(=O)n(C)c1=O` yielded an IC50 of 530 nM. This compound yielded an apparent permeability from apical to basolateral (Papp A→B) at 2 h in data set [2] of 1.6 ×10⁻⁶ cm/s.
The matching figures for `Cn1c(N2CCCN(CCCN3c4ccccc4COc4ccc(C(C)(C)C(=O)O)cc43)CC2)cc(=O)n(C)c1=O`: 150 nM and 4.6 ×10⁻⁶ cm/s.
In data set [1], `Cn1c(N2CCCN(CC/C=C3/c4ccccc4COc4ccc(CC(=O)O)cc43)CC2)cc(=O)n(C)c1=O` returned an IC50 of 92 nM. Further, the apical-to-basolateral permeability (Papp A→B) at 2 h in data set [2] was 4 ×10⁻⁶ cm/s. Moreover, in [3], the inhibition in vivo at 3 mg/kg is 32%.
`Cn1c(N2CCN(CC/C=C3/c4ccccc4CCc4ccc(CC(=O)O)cc43)CC2)cc(=O)n(C)c1=O`: the IC50 in data set [1] is 195 nM. The Papp A→B at 2 h in [2] was found to be 14.7 ×10⁻⁶ cm/s.
The matching figures for `Cn1c(N2CCN(CC/C=C3\c4ccccc4COc4ccc(CC(=O)O)cc43)CC2)cc(=O)n(C)c1=O`: 540 nM and 4.7 ×10⁻⁶ cm/s.
For the compound `Cn1c(N2CCCN(CCCN3c4ccccc4COc4ccc(C(=O)O)cc43)CC2)cc(=O)n(C)c1=O`, in data set [1], the IC50 worked out at 41 nM. The same compound gave an apical-to-basolateral permeability (Papp A→B) at 2 h in [2] of 6.3 ×10⁻⁶ cm/s. Further, the inhibition in vivo at 3 mg/kg in data set [3] amounted to 87%. In addition, the bioavailability in [4] was found to be 23%.
In the case of `Cn1c(N2CCCN(CC/C=C3/c4ccccc4CCc4ccc(CC(=O)O)cc43)CC2)cc(=O)n(C)c1=O`, the concentration for half-maximal inhibition (IC50) in data set [1] is 135 nM. This compound also displayed a Papp A→B at 2 h in [2] of 4.8 ×10⁻⁶ cm/s.
For `Cn1c(N2CCCN(CC/C=C3/c4ccccc4CCc4ccc(C(=O)O)cc43)CC2)cc(=O)n(C)c1=O` the same measures were 153 nM and 6.9 ×10⁻⁶ cm/s.
`Cn1c(N2CCN(CCCN3c4ccccc4COc4ccc(C(=O)O)cc43)CC2)cc(=O)n(C)c1=O` gave an IC50 in data set [1] of 140 nM. For the same compound, the Activity in data set [5] was determined as 20%.
For the compound `CN1CCC(=C2c3ccccc3CC(=O)c3sccc32)CC1` [KETOTIFEN], the results for the inhibition in vivo at 10 mg/kg in [6] and in [7] were 119% and 3%, respectively. The compound also returned an ED70 in data set [8] of 0.067 mg/kg.
With `CC(C)(C(=O)O)c1ccc(C(O)CCCN2CCC(C(O)(c3ccccc3)c3ccccc3)CC2)cc1` (stereo not drawn) [FEXOFENADINE], the results for the inhibition in vivo at 10 mg/kg in [6] and in data set [7] were 61% and 6%, respectively. The compound also registered an Activity in [5] of 12%.
The compound `Cn1c(N2CCN(CC/C=C3/c4ccccc4COc4ccc(C(=O)O)cc43)CC2)cc(=O)n(C)c1=O` displayed an IC50 in [1] of 325 nM. That is a sub-micromolar value.
`Cn1c(N2CCN(CCCN3c4ccccc4Sc4ccc(CC(=O)O)cc43)CC2)cc(=O)n(C)c1=O`: the inhibition in vivo at 3 mg/kg in [3] amounted to 82%. For the same compound, the inhibition in vivo at 10 mg/kg stood at 73% in [6] and 64% in data set [7]. This compound came in with a concentration for half-maximal inhibition (IC50) in data set [9] of 430 nM. In addition, the Ratio IC50 in data set [10] was 11. For the same compound, in data set [8], the ED70 worked out at 1.61 mg/kg. Also, the Activity in data set [5] is 38%.
`Cn1c(N2CCN(CCCN3c4ccccc4COc4ccc(CC(=O)O)cc43)CC2)cc(=O)n(C)c1=O` had an IC50 in data set [1] of 255 nM. The compound further registered a Papp A→B at 2 h in data set [2] of 3 ×10⁻⁶ cm/s.
For `Cn1c(N2CCN(CC/C=C3/c4ccccc4COc4ccc(CC(=O)O)cc43)CC2)cc(=O)n(C)c1=O`, the IC50 in data set [1] was 84 nM; in data set [9], 4800 nM. In addition, in data set [2], the Papp A→B at 2 h amounted to 7.3 ×10⁻⁶ cm/s. The inhibition in vivo at 3 mg/kg in data set [3] came out at 53%. In [4], this compound displayed a bioavailability of 76%. In addition, the values for the inhibition in vivo at 10 mg/kg in [6] and in [7] were 105% and 78%, respectively. Moreover, the Ratio IC50 in data set [10] came to 57.
As to `CC(C(=O)O)c1ccc2c(c1)N(CCCN1CCCN(c3cc(=O)n(C)c(=O)n3C)CC1)c1ccccc1CO2` (stereo not drawn), the IC50 in data set [1] came to 128 nM. Moreover, the Papp A→B at 2 h in data set [2] came to 1.9 ×10⁻⁶ cm/s.
`Cn1c(N2CCCN(CCCN3c4ccccc4CCc4ccc(C(C)(C)C(=O)O)cc43)CC2)cc(=O)n(C)c1=O` gave a half-inhibitory concentration (IC50) in data set [1] of 75 nM. In [2], the apparent permeability from apical to basolateral (Papp A→B) at 2 h is 7 ×10⁻⁶ cm/s. Besides, the inhibition in vivo at 3 mg/kg in data set [3] came out at 67%. The same compound displayed a bioavailability in [4] of 14%.
On to `Cn1c(N2CCCN(CC/C=C3/c4ccccc4COc4ccc(C(=O)O)cc43)CC2)cc(=O)n(C)c1=O`, for which the IC50 in data set [1] was 63 nM. The same compound registered a Papp A→B at 2 h in [2] of 3.8 ×10⁻⁶ cm/s.
`Cn1c(N2CCCN(CCCN3c4ccccc4CCc4ccc(C(=O)O)cc43)CC2)cc(=O)n(C)c1=O`: in data set [1], the IC50 came out at 70 nM. In data set [2], this compound gave an apical-to-basolateral permeability (Papp A→B) at 2 h of 4.4 ×10⁻⁶ cm/s. Moreover, the inhibition in vivo at 3 mg/kg in data set [3] turned out to be 50%. In data set [4], this compound came in with a bioavailability of 33%. For the same compound, the inhibition in vivo at 10 mg/kg in [6] is 30%; in data set [7], 46%.
